According to ChEMBL document CHEMBL3526048, “In vitro metabolism of rivoglitazone, a novel peroxisome proliferator-activated receptor γ agonist, in rat, monkey, and human liver microsomes and freshly isolated hepatocytes” (Drug Metab Dispos, 2011):

Legend:
Hepatocyte = test: Drug level in rat hepatocytes treated with [14C]-rivoglitazone at 30 uM after 3 hrs by radio-HPLC/LC-MS/MS analysis in presence of UDPGA, UDPGA/SAM and NADPH-generating system; assay type: ADME, cell-based
Cytochrome P450 2C19 = Cytochrome P450 2C19 (Homo sapiens, UniProt P33261); test: Activity of human CYP2C19 expressed in microsomes isolated from baculovirus infected insect cell assessed as enzyme-mediated compound formation treated with [14C]-rivoglitazone at 20 uM after 2 hrs by radio-HPLC/LC-MS/MS analysis in presence of NADPH-generating system; assay type: ADME
Summary of the method: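 Baculovirus/insect-cell microsomes expressing single human CYPs, 1 mg/ml protein, with 50 mM potassium phosphate (pH 7.4) or 100 mM Tris-HCl (pH 7.5). NADPH-generating system: 2 mM NADP⁺, 20 mM glucose 6-phosphate, 2 units/ml G6PDH, 10 mM MgCl₂. [¹⁴C]rivoglitazone at 20 μM, 2 h at 37°C with shaking. Control used insect-cell control supersomes. Stopped with acetonitrile; supernatant concentrated under nitrogen; metabolites analysed by radio-HPLC, LC-MS and LC-MS/MS.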

Cytochrome P450 3A5 [1] = target: T1, Cytochrome P450 3A5 (Homo sapiens, UniProt P20815); test: Activity of human CYP3A5 expressed in microsomes isolated from baculovirus infected insect cell assessed as enzyme-mediated (2S,3S,4S,5R,6R)-6-((1-carboxy-2-(4-((6-methoxy-1-methyl-1H-benzo[d]imidazol-2-yl)methoxy)phenyl)ethylthio)carbonylamino)-3,4,5-trihydroxytetrahydro-2H-pyran-2-carboxylic acid formation at 20 uM after 2 hrs by radio-HPLC/LC-MS/MS analysis in presence of NADPH-generating system/SAM; assay type: ADME
[2] = Drug metabolism in human hepatocytes assessed as formation of 3-(4-((6-methoxy-1-methyl-1H-benzo[d]imidazol-2-yl)methoxy)phenyl)-2-(methylsulfinyl)propanamide at 30 uM after 3 hrs by radio-HPLC/LC-MS/MS analysis in presence of NADPH-generating system/SAM; assay type: ADME, cell-based, Hepatocyte
Liver microsome = test: Drug metabolism in human liver microsomes assessed as formation of 2-amino-3-((1-carboxy-2-(4-((6-methoxy-1-methyl-1H-benzo[d]imidazol-2-yl)methoxy)phenyl)ethyl)disulfanyl)propanoic acid at 20 uM by radio-HPLC/LC-MS/MS analysis; assay type: ADME
[3] = target: T2, UDP-glucuronosyltransferase 2B17 (Homo sapiens, UniProt O75795); test: Activity of human UGT2B17 expressed in microsomes isolated from baculovirus infected insect cell assessed as enzyme-mediated 2-mercapto-3-(4-((6-methoxy-1-methyl-1H-benzo[d]imidazol-2-yl)methoxy)phenyl)propanoic acid formation at 20 uM after 4 hrs by radio-HPLC/LC-MS/MS analysis in presence of UDPGA; assay type: ADME
T2 sequence (O75795 whole entry): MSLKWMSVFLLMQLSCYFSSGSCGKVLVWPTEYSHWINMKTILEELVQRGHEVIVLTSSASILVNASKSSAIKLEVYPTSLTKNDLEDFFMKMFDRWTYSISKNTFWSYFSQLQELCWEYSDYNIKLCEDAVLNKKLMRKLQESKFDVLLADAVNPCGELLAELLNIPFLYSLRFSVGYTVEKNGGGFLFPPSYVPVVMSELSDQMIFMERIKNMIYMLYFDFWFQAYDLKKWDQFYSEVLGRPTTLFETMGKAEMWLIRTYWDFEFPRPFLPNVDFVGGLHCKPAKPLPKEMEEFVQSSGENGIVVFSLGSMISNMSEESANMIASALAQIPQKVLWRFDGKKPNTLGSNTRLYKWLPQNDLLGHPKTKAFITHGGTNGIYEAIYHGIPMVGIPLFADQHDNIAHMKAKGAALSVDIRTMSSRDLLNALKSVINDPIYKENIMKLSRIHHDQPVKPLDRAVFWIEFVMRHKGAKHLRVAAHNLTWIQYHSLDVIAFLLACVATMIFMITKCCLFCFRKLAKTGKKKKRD

Cytochrome P450 2D6 = Cytochrome P450 2D6 (Homo sapiens, UniProt P10635); test: Activity of human CYP2D6 expressed in microsomes isolated from baculovirus infected insect cell assessed as enzyme-mediated 3-(4-((6-methoxy-1-methyl-1H-benzo[d]imidazol-2-yl)methoxy)phenyl)-2-(methylsulfinyl)propanamide formation at 20 uM after 2 hrs by radio-HPLC/LC-MS/MS analysis in presence of NADPH-generating system/SAM; assay type: ADME
Cytochrome P450 3A5 [4] = target: T1, Cytochrome P450 3A5; test: Activity of human CYP3A5 expressed in microsomes isolated from baculovirus infected insect cell assessed as enzyme-mediated 5-hydroxy-5-(4-((6-methoxy-1-methyl-1H-benzo[d]imidazol-2-yl)methoxy)benzyl)thiazolidine-2,4-dione formation at 20 uM after 2 hrs by radio-HPLC/LC-MS/MS analysis in presence of NADPH-generating system and NADPH-generating system/SAM; assay type: ADME
Summary of the method: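 cDNA-expressed human CYP3A5 in baculovirus-insect-cell microsomes (1 mg/ml protein) was incubated with [¹⁴C]rivoglitazone (20 μM) in 50 mM potassium phosphate (pH 7.4) or 100 mM Tris-HCl (pH 7.5). NADPH-generating system: 2 mM NADP⁺, 20 mM glucose 6-phosphate, 2 units/ml G6PDH, 10 mM MgCl₂. Incubation ran 2 h at 37°C with shaking; insect-cell control supersomes served as control. Acetonitrile stop, supernatant concentrated, then radio-HPLC, LC-MS and LC-MS/MS.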

Cytochrome P450 1A2 = target: T3, Cytochrome P450 1A2 (Homo sapiens, UniProt P05177); test: Activity of human CYP1A2 expressed in microsomes isolated from baculovirus infected insect cell assessed as enzyme-mediated 3-(4-((6-methoxy-1-methyl-1H-benzo[d]imidazol-2-yl)methoxy)phenyl)-2-(methylthio)propanamide formation at 20 uM after 2 hrs by radio-HPLC/LC-MS/MS analysis in presence of NADPH-generating system/SAM; assay type: ADME
T3 sequence (P05177 whole entry): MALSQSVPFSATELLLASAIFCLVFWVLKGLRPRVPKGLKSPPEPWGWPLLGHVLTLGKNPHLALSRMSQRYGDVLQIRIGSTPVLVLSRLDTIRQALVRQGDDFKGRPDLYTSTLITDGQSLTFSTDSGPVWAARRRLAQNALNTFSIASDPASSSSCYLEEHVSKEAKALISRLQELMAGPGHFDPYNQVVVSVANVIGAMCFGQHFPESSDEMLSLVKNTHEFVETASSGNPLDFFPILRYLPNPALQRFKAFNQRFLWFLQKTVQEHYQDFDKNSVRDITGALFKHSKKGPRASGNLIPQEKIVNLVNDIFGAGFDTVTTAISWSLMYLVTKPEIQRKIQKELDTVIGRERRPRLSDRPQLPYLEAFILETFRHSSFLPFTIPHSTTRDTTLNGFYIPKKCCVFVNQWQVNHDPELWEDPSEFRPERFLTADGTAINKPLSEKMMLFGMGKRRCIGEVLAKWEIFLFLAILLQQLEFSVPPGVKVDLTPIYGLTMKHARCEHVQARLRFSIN

Cytochrome P450 3A4 = Cytochrome P450 3A4 (Homo sapiens, UniProt P08684); test: Activity of human CYP3A4 expressed in microsomes isolated from baculovirus infected insect cell assessed as enzyme-mediated 2-mercapto-3-(4-((6-methoxy-1-methyl-1H-benzo[d]imidazol-2-yl)methoxy)phenyl)propanamide formation at 20 uM after 2 hrs by radio-HPLC/LC-MS/MS analysis in presence of NADPH-generating system and NADPH-generating system/SAM; assay type: ADME
[5] = Drug metabolism in po dosed monkey liver microsomes assessed as formation of 5-(4-((6-methoxy-1H-benzo[d]imidazol-2-yl)methoxy)benzyl)thiazolidine-2,4-dione; assay type: ADME, Macaca mulatta; conditions: rhesus monkey

T1 sequence (P20815 whole entry): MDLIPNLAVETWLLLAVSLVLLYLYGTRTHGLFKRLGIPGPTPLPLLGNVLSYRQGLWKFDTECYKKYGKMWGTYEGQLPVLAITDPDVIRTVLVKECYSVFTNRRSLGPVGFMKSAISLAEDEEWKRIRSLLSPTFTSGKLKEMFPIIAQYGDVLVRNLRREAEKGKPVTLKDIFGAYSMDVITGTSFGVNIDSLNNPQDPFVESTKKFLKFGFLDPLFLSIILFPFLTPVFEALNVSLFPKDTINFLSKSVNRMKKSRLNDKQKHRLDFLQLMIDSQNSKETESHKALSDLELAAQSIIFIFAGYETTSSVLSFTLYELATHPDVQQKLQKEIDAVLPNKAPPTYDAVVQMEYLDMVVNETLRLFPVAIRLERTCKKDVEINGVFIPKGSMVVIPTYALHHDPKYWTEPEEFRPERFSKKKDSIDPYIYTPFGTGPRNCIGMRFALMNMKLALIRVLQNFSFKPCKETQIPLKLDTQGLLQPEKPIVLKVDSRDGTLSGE
Chain of Cytochrome P450 3A4 (P08684 whole entry): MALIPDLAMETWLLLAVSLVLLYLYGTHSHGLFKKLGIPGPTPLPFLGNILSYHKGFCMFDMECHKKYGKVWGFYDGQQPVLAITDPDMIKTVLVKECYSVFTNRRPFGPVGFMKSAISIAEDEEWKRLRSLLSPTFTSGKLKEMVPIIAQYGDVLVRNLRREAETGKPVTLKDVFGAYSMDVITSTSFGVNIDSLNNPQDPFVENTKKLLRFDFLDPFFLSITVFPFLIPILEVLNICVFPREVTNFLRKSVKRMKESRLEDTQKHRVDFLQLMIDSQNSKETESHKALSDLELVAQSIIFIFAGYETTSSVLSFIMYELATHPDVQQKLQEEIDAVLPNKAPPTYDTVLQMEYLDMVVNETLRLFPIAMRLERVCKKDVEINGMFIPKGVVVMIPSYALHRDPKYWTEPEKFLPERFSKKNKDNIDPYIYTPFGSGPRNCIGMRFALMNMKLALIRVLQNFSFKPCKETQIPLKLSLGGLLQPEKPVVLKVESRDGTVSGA
Chain of Cytochrome P450 2D6 (P10635 whole entry): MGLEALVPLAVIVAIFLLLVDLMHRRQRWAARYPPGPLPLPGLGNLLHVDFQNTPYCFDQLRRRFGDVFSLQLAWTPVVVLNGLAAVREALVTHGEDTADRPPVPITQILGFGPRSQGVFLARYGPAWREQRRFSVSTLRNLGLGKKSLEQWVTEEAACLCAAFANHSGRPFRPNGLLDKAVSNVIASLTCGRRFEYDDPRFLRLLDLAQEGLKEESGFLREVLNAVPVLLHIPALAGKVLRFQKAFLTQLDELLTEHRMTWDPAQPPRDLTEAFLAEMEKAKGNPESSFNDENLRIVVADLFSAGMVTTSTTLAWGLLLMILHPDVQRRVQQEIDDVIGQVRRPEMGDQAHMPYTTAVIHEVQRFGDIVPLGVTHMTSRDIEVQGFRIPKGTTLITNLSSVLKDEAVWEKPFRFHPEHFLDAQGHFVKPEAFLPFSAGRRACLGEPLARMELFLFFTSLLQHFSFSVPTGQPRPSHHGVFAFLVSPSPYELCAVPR
Chain of Cytochrome P450 2C19 (P33261 whole entry): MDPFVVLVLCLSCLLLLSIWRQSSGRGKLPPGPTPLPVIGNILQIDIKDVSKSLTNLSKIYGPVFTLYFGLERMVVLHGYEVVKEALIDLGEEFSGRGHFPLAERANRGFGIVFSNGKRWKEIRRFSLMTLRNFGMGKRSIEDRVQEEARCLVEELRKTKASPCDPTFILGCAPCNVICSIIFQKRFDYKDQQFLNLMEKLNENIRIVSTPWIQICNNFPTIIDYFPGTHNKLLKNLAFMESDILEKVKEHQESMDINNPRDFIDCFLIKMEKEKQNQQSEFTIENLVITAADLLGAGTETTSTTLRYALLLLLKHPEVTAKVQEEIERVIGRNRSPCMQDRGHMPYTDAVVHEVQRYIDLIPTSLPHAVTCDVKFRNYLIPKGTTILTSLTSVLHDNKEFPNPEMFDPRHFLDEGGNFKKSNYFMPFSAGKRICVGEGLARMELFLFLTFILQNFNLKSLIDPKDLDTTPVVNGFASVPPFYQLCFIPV

Drug metabolism (Hepatocyte) | Drug metabolism (Cytochrome P450 2C19) | Drug metabolism (Cytochrome P450 3A5 [1]) | Drug metabolism [2] | Drug metabolism (Liver microsome) | Drug metabolism [3] | Drug metabolism (Cytochrome P450 2D6) | Drug metabolism (Cytochrome P450 3A5 [4]) | Drug metabolism (Cytochrome P450 1A2) | Drug metabolism (Cytochrome P450 3A4) | Drug metabolism [5] | SMILES
metabolite_not_detected | metabolite_detected |  |  |  |  |  |  |  |  |  | COc1ccc2nc(COc3ccc(CC(S)C(=O)O)cc3)n(C)c2c1 (stereo unspecified)
 |  | metabolite_not_detected | metabolite_detected | metabolite_not_detected | metabolite_not_detected | metabolite_not_detected | metabolite_detected | metabolite_not_detected | metabolite_detected | metabolite_detected | COc1ccc2nc(COc3ccc(C[14CH]4SC(=O)NC4=O)cc3)n(C)c2c1.Cl (racemic)
